Measurements reported in ChEMBL document CHEMBL4680134, “Structural optimization of natural product nordihydroguaretic acid to discover novel analogues as AcrB inhibitors” (Eur J Med Chem, 2020).

What was measured:
[1] = Growth inhibition of Escherichia coli BW25113 expressing AcrB at 512 ug/ml after 18 hrs by broth microdilution assay; conditions: dose 512 µg/ml
Method in brief: (§1)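 MIC determined by 96-well broth microdilution in E. coli BW25113 expressing AcrB ((+)AcrB) and an isogenic acrB-deleted strain ((-)AcrB). Used to set the compound concentrations for synergy testing that produce no direct antibacterial effect.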

[2] = Growth inhibition of Escherichia coli harboring AcrB deletion mutant at 64 ug/ml after 18 hrs by broth microdilution assay; conditions: dose 64 µg/ml; method in brief: as §1
[3] = molecular target: T1, Multidrug efflux pump subunit AcrB (Escherichia coli (strain K12)) (UniProt P31224); test: Inhibition of AcrB in Escherichia coli BW25113 assessed as potentiation of chloramphenicol induced antibacterial activity by measuring chloramphenicol MIC at 16 ug/ml measured after 18 hrs by checkerboard titration method (reference value: 8 ug/ml); conditions: dose 16.0 µg/ml
T1 sequence (whole entry): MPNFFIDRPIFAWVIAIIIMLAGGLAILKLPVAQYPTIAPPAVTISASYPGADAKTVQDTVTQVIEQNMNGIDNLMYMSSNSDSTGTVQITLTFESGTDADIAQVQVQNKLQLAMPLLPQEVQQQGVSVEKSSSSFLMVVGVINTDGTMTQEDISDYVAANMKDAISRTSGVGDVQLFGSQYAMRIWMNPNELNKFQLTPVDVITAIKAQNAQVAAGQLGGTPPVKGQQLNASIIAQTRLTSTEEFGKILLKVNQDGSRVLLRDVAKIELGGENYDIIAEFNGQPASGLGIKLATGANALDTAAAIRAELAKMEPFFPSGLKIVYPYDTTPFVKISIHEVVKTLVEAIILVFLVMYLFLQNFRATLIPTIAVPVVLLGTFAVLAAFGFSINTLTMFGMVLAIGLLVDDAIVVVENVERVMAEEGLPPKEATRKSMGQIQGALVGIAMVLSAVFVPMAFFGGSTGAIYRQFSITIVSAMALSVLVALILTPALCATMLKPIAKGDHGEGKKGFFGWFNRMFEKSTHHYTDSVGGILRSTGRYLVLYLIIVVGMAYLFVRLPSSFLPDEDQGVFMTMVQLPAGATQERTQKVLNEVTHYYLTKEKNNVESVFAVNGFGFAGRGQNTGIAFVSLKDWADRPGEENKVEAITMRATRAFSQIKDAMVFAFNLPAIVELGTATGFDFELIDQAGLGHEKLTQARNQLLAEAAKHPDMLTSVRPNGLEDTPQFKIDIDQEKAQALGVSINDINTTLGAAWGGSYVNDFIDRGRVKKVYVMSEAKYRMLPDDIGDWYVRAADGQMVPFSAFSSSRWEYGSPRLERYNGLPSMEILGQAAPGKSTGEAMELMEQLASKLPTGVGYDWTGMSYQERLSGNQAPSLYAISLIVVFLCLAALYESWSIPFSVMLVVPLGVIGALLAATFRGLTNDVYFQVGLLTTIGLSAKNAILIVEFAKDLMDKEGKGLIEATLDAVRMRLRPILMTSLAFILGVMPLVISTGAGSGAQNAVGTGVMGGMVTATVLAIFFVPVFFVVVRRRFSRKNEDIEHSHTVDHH

[4] = molecular target: T1, Multidrug efflux pump subunit AcrB (Escherichia coli (strain K12)); test: Inhibition of AcrB in Escherichia coli BW25113 assessed as potentiation of chloramphenicol induced antibacterial activity by measuring chloramphenicol MIC at 32 ug/ml measured after 18 hrs by checkerboard titration method (reference value: 8 ug/ml); conditions: dose 32.0 µg/ml
[5] = molecular target: T1, Multidrug efflux pump subunit AcrB (Escherichia coli (strain K12)); test: Inhibition of AcrB in Escherichia coli BW25113 assessed as potentiation of chloramphenicol induced antibacterial activity by measuring chloramphenicol MIC at 64 ug/ml measured after 18 hrs by checkerboard titration method (reference value: 8 ug/ml); conditions: dose 64.0 µg/ml
[6] = molecular target: T1, Multidrug efflux pump subunit AcrB (Escherichia coli (strain K12)); test: Inhibition of AcrB in Escherichia coli BW25113 assessed as potentiation of chloramphenicol induced antibacterial activity by measuring chloramphenicol MIC at 128 ug/ml measured after 18 hrs by checkerboard titration method (reference value: 8 ug/ml); conditions: dose 128.0 µg/ml
[7] = molecular target: T1, Multidrug efflux pump subunit AcrB (Escherichia coli (strain K12)); test: Inhibition of AcrB in Escherichia coli BW25113 assessed as potentiation of erythromycin induced antibacterial activity by measuring erythromycin MIC at 16 ug/ml measured after 18 hrs by checkerboard titration method (reference value: 64 ug/ml); conditions: dose 16.0 µg/ml
[8] = molecular target: T1, Multidrug efflux pump subunit AcrB (Escherichia coli (strain K12)); test: Inhibition of AcrB in Escherichia coli BW25113 assessed as potentiation of erythromycin induced antibacterial activity by measuring erythromycin MIC at 32 ug/ml measured after 18 hrs by checkerboard titration method (reference value: 64 ug/ml); conditions: dose 32.0 µg/ml
[9] = molecular target: T1, Multidrug efflux pump subunit AcrB (Escherichia coli (strain K12)); test: Inhibition of AcrB in Escherichia coli BW25113 assessed as potentiation of erythromycin induced antibacterial activity by measuring erythromycin MIC at 128 ug/ml measured after 18 hrs by checkerboard titration method (reference value: 64 ug/ml); conditions: dose 128.0 µg/ml
[10] = molecular target: T1, Multidrug efflux pump subunit AcrB (Escherichia coli (strain K12)); test: Inhibition of AcrB in Escherichia coli BW25113 assessed as potentiation of tetraphenylphosphonium induced antibacterial activity by measuring tetraphenylphosphonium MIC at 16 ug/ml measured after 18 hrs by checkerboard titration method (reference value: 1024 ug/ml); conditions: dose 16.0 µg/ml
[11] = molecular target: T1, Multidrug efflux pump subunit AcrB (Escherichia coli (strain K12)); test: Inhibition of AcrB in Escherichia coli BW25113 assessed as potentiation of tetraphenylphosphonium induced antibacterial activity by measuring tetraphenylphosphonium MIC at 32 ug/ml measured after 18 hrs by checkerboard titration method (reference value: 1024 ug/ml); conditions: dose 32.0 µg/ml
[12] = molecular target: T1, Multidrug efflux pump subunit AcrB (Escherichia coli (strain K12)); test: Inhibition of AcrB in Escherichia coli BW25113 assessed as potentiation of levofloxacin induced antibacterial activity by measuring levofloxacin MIC at 32 ug/ml measured after 18 hrs by checkerboard titration method (reference value: 0.06 ug/ml); conditions: dose 32.0 µg/ml
[13] = molecular target: T1, Multidrug efflux pump subunit AcrB (Escherichia coli (strain K12)); test: Inhibition of AcrB in Escherichia coli BW25113 assessed as potentiation of levofloxacin induced antibacterial activity by measuring levofloxacin MIC at 64 ug/ml measured after 18 hrs by checkerboard titration method (reference value: 0.06 ug/ml); conditions: dose 64.0 µg/ml
[14] = molecular target: T1, Multidrug efflux pump subunit AcrB (Escherichia coli (strain K12)); test: Inhibition of AcrB in Escherichia coli BW25113 assessed as potentiation of levofloxacin induced antibacterial activity by measuring levofloxacin MIC at 128 ug/ml measured after 18 hrs by checkerboard titration method (reference value: 0.06 ug/ml); conditions: dose 128.0 µg/ml
[15] = molecular target: T1, Multidrug efflux pump subunit AcrB (Escherichia coli (strain K12)); test: Inhibition of AcrB in Escherichia coli BW25113 assessed as potentiation of rifampicin induced antibacterial activity by measuring rifampicin MIC at 64 ug/ml measured after 18 hrs by checkerboard titration method (reference value: 16 ug/ml); conditions: dose 64.0 µg/ml
Cell membrane = test: Induction of outer membrane permeabilization in wild type Escherichia coli BW25113 assessed as increase in nitrocefin hydrolysis at 128 ug/ml by spectrophotometry analysis; conditions: dose 128 µg/ml
Method in brief: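 Outer-membrane permeability: intact E. coli treated with 10 µM CCCP to block nitrocefin efflux, then exposed to compound. Nitrocefin hydrolysis by periplasmic β-lactamase followed as increasing absorbance at 490 nm over time. Polymyxin B as permeabilizer control, untreated cells as baseline. Duplicate experiments on different days.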

Row | SMILES | growth inhibition (GI) [1] | growth inhibition (GI) [2] | MIC [3] [µg/mL] | MIC [4] [µg/mL] | MIC [5] [µg/mL] | MIC [6] [µg/mL] | MIC [7] [µg/mL] | MIC [8] [µg/mL] | MIC [9] [µg/mL] | MIC [10] [µg/mL] | MIC [11] [µg/mL] | MIC [12] [µg/mL] | MIC [13] [µg/mL] | MIC [14] [µg/mL] | MIC [15] [µg/mL] | Activity (Cell membrane)
1 | Nc1ccc(C(=O)NCCc2ccc(O)c(O)c2)cc1 | Non-Toxic | Non-Toxic | 4 | 4 | 4 | 2 | 64 | 32 | 16 | 1020 | 1020 | 0.06 | 0.06 | 0.06 | 16 | Non-Toxic
2 | C[C@H](Cc1ccc(O)c(O)c1)[C@@H](C)Cc1ccc(O)c(O)c1 [MASOPROCOL] | – | – | – | 8 | 8 | 4 | – | 64 | 64 | – | 1020 | 0.06 | 0.03 | 0.03 | 16 | –
3 | O=C(NCCc1ccc(O)c(O)c1)c1ccc(O)c(O)c1 | Non-Toxic | Non-Toxic | 4 | 4 | 2 | 2 | 64 | 32 | 32 | 1020 | 512 | 0.06 | 0.06 | 0.06 | 16 | –
4 | Oc1ccc(CCCCCCc2ccc(O)c(O)c2)cc1O | Non-Toxic | Non-Toxic | 8 | 8 | 8 | 8 | 64 | 64 | 64 | – | 512 | 0.06 | 0.06 | 0.06 | 16 | Non-Toxic
5 | Oc1ccc(CCCCc2cc(O)c(O)c(O)c2)cc1O | Non-Toxic | Non-Toxic | 8 | 8 | 8 | 8 | 64 | 64 | 32 | 512 | 512 | 0.06 | 0.06 | 0.06 | 16 | –
6 | Nc1cc(N)cc(C(=O)NCCc2ccc(O)c(O)c2)c1 | Non-Toxic | Non-Toxic | 8 | 8 | 8 | 8 | 64 | 32 | 32 | 512 | 512 | 0.06 | 0.06 | 0.06 | 16 | Non-Toxic
7 | Oc1ccc(CCCCCc2ccc(O)c(O)c2)cc1O | Non-Toxic | – | 8 | 8 | 8 | 8 | 64 | 64 | 64 | 1020 | 1020 | 0.06 | 0.06 | 0.06 | 16 | Non-Toxic
8 | Oc1ccc(CCCCc2ccc(O)c(O)c2)cc1O | Non-Toxic | Non-Toxic | 8 | 8 | 8 | 8 | 64 | 64 | 32 | 1020 | 1020 | 0.06 | 0.06 | 0.06 | 16 | –
9 | O=C(NCCc1ccc(O)c(O)c1)c1ccccc1O | Non-Toxic | Non-Toxic | 8 | 8 | 8 | 4 | 64 | 64 | 64 | 1020 | 1020 | 0.03 | 0.03 | 0.03 | 16 | –
10 | Oc1ccc(CCCc2ccc(O)c(O)c2)cc1O | Non-Toxic | Non-Toxic | 8 | 8 | 8 | 8 | 64 | 64 | 32 | 1020 | 1020 | 0.06 | 0.06 | 0.06 | 16 | –
11 | O=C(NCCc1ccc(O)c(O)c1)c1ccc(C(F)(F)F)cc1 | Non-Toxic | Non-Toxic | 8 | 8 | 8 | 8 | 64 | 64 | 64 | 1020 | 1020 | 0.06 | 0.06 | 0.03 | 16 | –
12 | O=C(NCCc1ccc(O)c(O)c1)c1ccc(Br)cc1 | Non-Toxic | Non-Toxic | 8 | 8 | 8 | 8 | 64 | 64 | 32 | 1020 | 1020 | 0.06 | 0.06 | 0.06 | 16 | –
13 | Cc1ccc(C(=O)NCCc2ccc(O)c(O)c2)cc1 | – | – | 8 | 8 | – | – | 32 | 16 | – | 1020 | 1020 | 0.06 | – | – | 16 | Non-Toxic
